In ChEMBL document CHEMBL3046000, “Design and synthesis of 1-(benzothiazol-5-yl)-1H-1,2,4-triazol-5-ones as protoporphyrinogen oxidase inhibitors” (Bioorg Med Chem, 2013):

Tests used:
Capsella bursa-pastoris = test: Post-emergence herbicidal activity against Capsella bursa-pastoris assessed as plant growth inhibition at 75 g ai/ha; type: functional; details: read-out: GI
Procedure, shortened: (§1)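 Compounds formulated as 100 g/L emulsifiable concentrates in DMF with Tween-80 as emulsifier, then diluted with water. Sprayed post-emergence onto pot-grown plants in a greenhouse, with broadleaf weeds at the 2-leaf stage and grasses at the 1-leaf stage. Clay soil with 1.6% organic matter and CEC 12.1 […]; relative humidity about 50%. Rate (g ai/ha) = active ingredient ÷ pot surface area. Untreated and DMF + Tween-80 solvent controls.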

[1] = Phytotoxicity against four-leaf stage Oryza sativa (rice) plants assessed as plant growth inhibition at 150 g ai/ha applied through spraying measured 30 days after compound treatment under greenhouse conditions; type: organism-based; details: in vivo, read-out: GI
[2] = Phytotoxicity against 4-leaf stage Triticum aestivum (wheat) plants assessed as plant growth inhibition at 150 g ai/ha applied through spraying measured 30 days after compound treatment under greenhouse conditions; type: organism-based; details: in vivo, read-out: GI
Chenopodium album [3] = test: Post-emergence herbicidal activity against Chenopodium album seedlings assessed as plant growth inhibition at 37.5 g ai/ha measured 15 days after compound treatment under greenhouse conditions; type: functional; details: 360 h, read-out: GI
Myosoton aquaticum = test: Post-emergence herbicidal activity against Myosoton aquaticum assessed as plant growth inhibition at 75 g ai/ha; type: functional; details: read-out: GI; procedure, shortened: as §1
Veronica polita = test: Post-emergence herbicidal activity against Veronica polita assessed as plant growth inhibition at 75 g ai/ha; type: functional; details: read-out: GI; procedure, shortened: as §1
Sonchus asper = test: Post-emergence herbicidal activity against Sonchus asper assessed as plant growth inhibition at 75 g ai/ha; type: functional; details: read-out: GI; procedure, shortened: as §1
Digitaria sanguinalis [4] = test: Post-emergence herbicidal activity against Digitaria sanguinalis (hairy crabgrass) seedlings assessed as plant growth inhibition at 37.5 g ai/ha measured 15 days after compound treatment under greenhouse conditions; type: functional; details: 360 h, read-out: GI
Setaria faberi [5] = test: Post-emergence herbicidal activity against Setaria faberi (Giant Foxtail) seedlings assessed as plant growth inhibition at 150 g ai/ha measured 15 days after compound treatment under greenhouse conditions; type: functional; details: 360 h, read-out: GI
[6] = biological target: T1, Protoporphyrinogen oxidase, chloroplastic (Nicotiana tabacum, UniProt O24163); test: Inhibition of Nicotiana tabacum (tobacco) recombinant PPO assessed as protoporphyrin IX formation at room temperature by fluorimetric assay
T1 sequence (O24163 whole entry): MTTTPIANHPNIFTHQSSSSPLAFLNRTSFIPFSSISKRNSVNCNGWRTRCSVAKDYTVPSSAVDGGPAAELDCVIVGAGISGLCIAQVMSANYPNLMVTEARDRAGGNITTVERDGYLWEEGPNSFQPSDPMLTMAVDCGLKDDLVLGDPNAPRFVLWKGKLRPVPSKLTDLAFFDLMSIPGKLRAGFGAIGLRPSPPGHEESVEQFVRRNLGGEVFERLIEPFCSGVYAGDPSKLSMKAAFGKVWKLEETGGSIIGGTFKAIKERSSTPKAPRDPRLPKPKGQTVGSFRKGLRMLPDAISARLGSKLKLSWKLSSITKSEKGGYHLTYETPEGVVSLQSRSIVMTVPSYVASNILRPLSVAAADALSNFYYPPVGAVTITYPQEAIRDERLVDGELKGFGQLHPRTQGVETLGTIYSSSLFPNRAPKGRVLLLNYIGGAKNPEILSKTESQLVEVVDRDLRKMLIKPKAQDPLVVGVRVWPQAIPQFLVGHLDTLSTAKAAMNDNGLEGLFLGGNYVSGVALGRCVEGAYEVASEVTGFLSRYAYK

Senna tora = test: Post-emergence herbicidal activity against Senna tora assessed as plant growth inhibition at 75 g ai/ha; type: functional; details: read-out: GI; procedure, shortened: as §1
Digitaria sanguinalis [7] = test: Post-emergence herbicidal activity against Digitaria sanguinalis (hairy crabgrass) seedlings assessed as plant growth inhibition at 150 g ai/ha measured 15 days after compound treatment under greenhouse conditions; type: functional; details: 360 h, read-out: GI
Echinochloa crus-galli [8] = test: Post emergence herbicidal activity against Echinochloa crus-galli (barnyard grass) seedlings assessed as plant growth inhibition at 37.5 g ai/ha measured 15 days after compound treatment under greenhouse conditions; type: functional; details: 360 h, read-out: GI
Digitaria sanguinalis [9] = test: Post-emergence herbicidal activity against Digitaria sanguinalis (hairy crabgrass) seedlings assessed as plant growth inhibition at 75 g ai/ha measured 15 days after compound treatment under greenhouse conditions; type: functional; details: 360 h, read-out: GI
Brassica juncea [10] = test: Post-emergence herbicidal activity against Brassica juncea seedlings assessed as plant growth inhibition at 37.5 g ai/ha measured 15 days after compound treatment under greenhouse conditions; type: functional; details: 360 h, read-out: GI
Brassica juncea [11] = test: Post-emergence herbicidal activity against Brassica juncea seedlings assessed as plant growth inhibition at 150 g ai/ha measured 15 days after compound treatment under greenhouse conditions; type: functional; details: 360 h, read-out: GI
[12] = Phytotoxicity against four-leaf stage Zea mays cv. Anjou (maize) plants assessed as plant growth inhibition at 150 g ai/ha applied through spraying measured 30 days after compound treatment under greenhouse conditions; type: organism-based; details: in vivo, read-out: GI
Amaranthus retroflexus [13] = test: Post emergence herbicidal activity against Amaranthus retroflexus seedlings assessed as plant growth inhibition at 37.5 g ai/ha measured 15 days after compound treatment under greenhouse conditions; type: functional; details: 360 h, read-out: GI
Ammannia baccifera = test: Post-emergence herbicidal activity against Ammannia baccifera assessed as plant growth inhibition at 75 g ai/ha; type: functional; details: read-out: GI; procedure, shortened: as §1
Brassica juncea [14] = test: Post-emergence herbicidal activity against Brassica juncea seedlings assessed as plant growth inhibition at 75 g ai/ha measured 15 days after compound treatment under greenhouse conditions; type: functional; details: 360 h, read-out: GI
[15] = Phytotoxicity against 4-leaf stage Glycine max (soybean) plants assessed as plant growth inhibition at 150 g ai/ha applied through spraying measured 30 days after compound treatment under greenhouse conditions; type: organism-based; details: in vivo, read-out: GI
Commelina communis = test: Post-emergence herbicidal activity against Commelina communis (Asiatic dayflower) assessed as plant growth inhibition at 75 g ai/ha; type: functional; details: read-out: GI; procedure, shortened: as §1
Echinochloa crus-galli [16] = test: Post emergence herbicidal activity against Echinochloa crus-galli (barnyard grass) seedlings assessed as plant growth inhibition at 150 g ai/ha measured 15 days after compound treatment under greenhouse conditions; type: functional; details: 360 h, read-out: GI
Solanum nigrum = test: Post-emergence herbicidal activity against Solanum nigrum (black nightshade) assessed as plant growth inhibition at 75 g ai/ha; type: functional; details: read-out: GI; procedure, shortened: as §1
Echinochloa crus-galli [17] = test: Post emergence herbicidal activity against Echinochloa crus-galli (barnyard grass) seedlings assessed as plant growth inhibition at 75 g ai/ha measured 15 days after compound treatment under greenhouse conditions; type: functional; details: 360 h, read-out: GI
[18] = Phytotoxicity against four-leaf stage Gossypium hirsutum (cotton) plants assessed as plant growth inhibition at 150 g ai/ha applied through spraying measured 30 days after compound treatment under greenhouse conditions; type: organism-based; details: in vivo, read-out: GI
Chenopodium album [19] = test: Post-emergence herbicidal activity against Chenopodium album seedlings assessed as plant growth inhibition at 75 g ai/ha measured 15 days after compound treatment under greenhouse conditions; type: functional; details: 360 h, read-out: GI
Symphyotrichum subulatum = test: Post-emergence herbicidal activity against Symphyotrichum subulatum assessed as plant growth inhibition at 75 g ai/ha; type: functional; details: read-out: GI; procedure, shortened: as §1
Amaranthus retroflexus [20] = test: Post emergence herbicidal activity against Amaranthus retroflexus seedlings assessed as plant growth inhibition at 75 g ai/ha measured 15 days after compound treatment under greenhouse conditions; type: functional; details: 360 h, read-out: GI
Setaria faberi [21] = test: Post-emergence herbicidal activity against Setaria faberi (Giant Foxtail) seedlings assessed as plant growth inhibition at 37.5 g ai/ha measured 15 days after compound treatment under greenhouse conditions; type: functional; details: 360 h, read-out: GI
Ludwigia prostrata = test: Post-emergence herbicidal activity against Ludwigia prostrata assessed as plant growth inhibition at 75 g ai/ha; type: functional; details: read-out: GI; procedure, shortened: as §1
Amaranthus retroflexus [22] = test: Post emergence herbicidal activity against Amaranthus retroflexus seedlings assessed as plant growth inhibition at 150 g ai/ha measured 15 days after compound treatment under greenhouse conditions; type: functional; details: 360 h, read-out: GI
[23] = Phytotoxicity against 4-leaf stage Glycine max (soybean) plants assessed as plant growth inhibition at 75 g ai/ha applied through spraying measured 30 days after compound treatment under greenhouse conditions; type: organism-based; details: in vivo, read-out: GI
Amaranthus spinosus = test: Post-emergence herbicidal activity against Amaranthus spinosus assessed as plant growth inhibition at 75 g ai/ha; type: functional; details: read-out: GI; procedure, shortened: as §1
Setaria faberi [24] = test: Post-emergence herbicidal activity against Setaria faberi (Giant Foxtail) seedlings assessed as plant growth inhibition at 75 g ai/ha measured 15 days after compound treatment under greenhouse conditions; type: functional; details: 360 h, read-out: GI
Phytolacca acinosa = test: Post-emergence herbicidal activity against Raddix phytolaccae assessed as plant growth inhibition at 75 g ai/ha; type: functional; details: read-out: GI; procedure, shortened: as §1
Alkekengi officinarum = test: Post-emergence herbicidal activity against Physalis alkekengi assessed as plant growth inhibition at 75 g ai/ha; type: functional; details: read-out: GI; procedure, shortened: as §1
Cerastium arvense = test: Post-emergence herbicidal activity against Cerastium arvense assessed as plant growth inhibition at 75 g ai/ha; type: functional; details: read-out: GI; procedure, shortened: as §1
Polygonum humifusum = test: Post-emergence herbicidal activity against Polygonum humifusum assessed as plant growth inhibition at 75 g ai/ha; type: functional; details: read-out: GI; procedure, shortened: as §1
Eleusine indica = test: Post-emergence herbicidal activity against Eleusine indica assessed as plant growth inhibition at 75 g ai/ha; type: functional; details: read-out: GI; procedure, shortened: as §1
Boehmeria nivea = test: Post-emergence herbicidal activity against Boehmeria nivea assessed as plant growth inhibition at 75 g ai/ha; type: functional; details: read-out: GI; procedure, shortened: as §1
Chenopodium album [25] = test: Post-emergence herbicidal activity against Chenopodium album seedlings assessed as plant growth inhibition at 150 g ai/ha measured 15 days after compound treatment under greenhouse conditions; type: functional; details: 360 h, read-out: GI
[26] = Phytotoxicity against four-leaf stage Brassica napus (oilseed rape) plants assessed as plant growth inhibition at 150 g ai/ha applied through spraying measured 30 days after compound treatment under greenhouse conditions; type: organism-based; details: in vivo, read-out: GI

Question: Which results are given for `CCOC(=O)C(C)Sc1nc2cc(-n3nc(C)n(C(F)F)c3=O)c(F)cc2s1` (stereo not drawn)?
Answer: inhibition of growth at 75 g/ha (Capsella bursa-pastoris): 100%; inhibition at 720 h [1]: 50%; inhibition at 720 h [2]: 80%; inhibition of growth at 37.5 g/ha (Chenopodium album [3]): 60%; inhibition of growth at 75 g/ha (Myosoton aquaticum): > 90%; inhibition of growth at 75 g/ha (Veronica polita): 100%; inhibition of growth at 75 g/ha (Sonchus asper): 100%; inhibition of growth at 37.5 g/ha (Digitaria sanguinalis [4]): 80%; inhibition of growth at 150 g/ha (Setaria faberi [5]): ≥ 90%; Ki [6]: 0.24 µM; inhibition of growth at 75 g/ha (Senna tora): > 90%; inhibition of growth at 150 g/ha (Digitaria sanguinalis [7]): ≥ 90%; inhibition of growth at 37.5 g/ha (Echinochloa crus-galli [8]): 80%; inhibition of growth at 75 g/ha (Digitaria sanguinalis [9]): 80%; inhibition of growth at 37.5 g/ha (Brassica juncea [10]): ≥ 90%; inhibition of growth at 150 g/ha (Brassica juncea [11]): ≥ 90%; inhibition at 720 h [12]: 30%; inhibition of growth at 37.5 g/ha (Amaranthus retroflexus [13]): 80%; inhibition of growth at 75 g/ha (Ammannia baccifera): > 90%; inhibition of growth at 75 g/ha (Brassica juncea [14]): ≥ 90%; inhibition at 720 h [15]: 0%; inhibition of growth at 75 g/ha (Commelina communis): > 90%; inhibition of growth at 150 g/ha (Echinochloa crus-galli [16]): ≥ 90%; inhibition of growth at 75 g/ha (Solanum nigrum): 100%; inhibition of growth at 75 g/ha (Echinochloa crus-galli [17]): 80%; inhibition at 720 h [18]: 70%; inhibition of growth at 75 g/ha (Chenopodium album [19]): 60%; inhibition of growth at 75 g/ha (Symphyotrichum subulatum): 100%; inhibition of growth at 75 g/ha (Amaranthus retroflexus [20]): 80%; inhibition of growth at 37.5 g/ha (Setaria faberi [21]): ≥ 90%; inhibition of growth at 75 g/ha (Ludwigia prostrata): > 90%; inhibition of growth at 150 g/ha (Amaranthus retroflexus [22]): ≥ 90%; inhibition at 720 h [23]: 0%; inhibition of growth at 75 g/ha (Amaranthus spinosus): 100%; inhibition of growth at 75 g/ha (Setaria faberi [24]): ≥ 90%; inhibition of growth at 75 g/ha (Phytolacca acinosa): > 90%; inhibition of growth at 75 g/ha (Alkekengi officinarum): > 90%; inhibition of growth at 75 g/ha (Cerastium arvense): 100%; inhibition of growth at 75 g/ha (Polygonum humifusum): 100%; inhibition of growth at 75 g/ha (Eleusine indica): 100%; inhibition of growth at 75 g/ha (Boehmeria nivea): 100%; inhibition of growth at 150 g/ha (Chenopodium album [25]): ≥ 90%; inhibition at 720 h [26]: 100%
